Test [1] relates to Bacillus subtilis. Put plainly: Antibacterial activity aginst Bacillus subtilis DSM 10 assessed as inhibition of bacterial growth incubated for overnight by serial dilution method. The class given is functional.
Test [2] relates to Mucor hiemalis. The test can be described thus: Antifungal activity against Mucor hiemalis DSM 2656 assessed as inhibition of fungal growth incubated for overnight by serial dilution method. It counts as functional.
Test [3] relates to Staphylococcus aureus. Put plainly: Antibacterial activity against Staphylococcus aureus DSM 346 assessed as inhibition of bacterial growth incubated for overnight by serial dilution method. The class given is functional.
Test [4] has as its system L929. Put plainly: Cytotoxicity against mouse L929 cells assessed as inhibition of cell proliferation incubated for 5 days by MTT assay. The class given is functional, cell-based. The conditions noted are these: L929, 120 h. In a few lines: (§1)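 Colorimetric MTT tetrazolium assay, with epothilone B (1 mg/mL stock) as the positive control. IC50 was determined.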
For orientation: Formazan colour is commonly taken as a measure of viable cells.

The subject of test [5] is KB 3-1. Put plainly: Cytotoxicity against human KB 3-1 cells assessed as inhibition of cell proliferation incubated for 5 days by MTT assay. The class given is functional, cell-based. The note with it: KB 3-1, 120 h. In a few lines: as §1
In test [6] the test system is SK-OV-3. Put plainly: Cytotoxicity against human SK-OV-3 cells assessed as inhibition of cell proliferation incubated for 5 days by MTT assay. The conditions noted are these: SK-OV-3, 120 h. The class given is functional, cell-based. In a few lines: as §1
Test [7] deals with Chromobacterium violaceum. Put plainly: Antibacterial activity against Chromobacterium violaceum DSM 30191 assessed as inhibition of bacterial growth incubated for overnight by serial dilution method. The class given is functional.
Test [8] relates to Escherichia coli. Put plainly: Antibacterial activity against Escherichia coli DSM 1116 assessed as inhibition of bacterial growth incubated for overnight by serial dilution method. It counts as functional.
Test [9] deals with Micrococcus luteus. Put plainly: Antibacterial activity against Micrococcus luteus DSM 1790 assessed as inhibition of bacterial growth incubated for overnight by serial dilution method. It counts as functional.
The test system of test [10] is Wickerhamomyces anomalus. The test can be described thus: Antifungal activity against Pichia anomala DSM 6766 assessed as inhibition of fungal growth incubated for overnight by serial dilution method. It counts as functional, organism-based.
For test [11], the system named is Rhodotorula glutinis. The test can be described thus: Antifungal activity against Rhodotorula glutinis DSM 10134 assessed as inhibition of fungal growth incubated for overnight by serial dilution method. The class given is functional, organism-based.
In test [12] the test system is Schizosaccharomyces pombe. Put plainly: Antifungal activity against Schizosaccharomyces pombe DSM 70572 assessed as inhibition of fungal growth incubated for overnight by serial dilution method. It counts as functional, organism-based.
The test system of test [13] is Mycolicibacterium smegmatis. The test can be described thus: Antibacterial activity against Mycobacterium smegmatis ATCC 700084 assessed as inhibition of bacterial growth incubated for overnight by serial dilution method. It counts as functional.
Test [14] has as its system Pseudomonas aeruginosa. Put plainly: Antibacterial activity against Pseudomonas aeruginosa PA 14 assessed as inhibition of bacterial growth incubated for overnight by serial dilution method. It counts as functional, organism-based.

In brackets after ≈: the same amount, converted by molar mass.

Turning to `CC(C)=CCC/C(C)=C/Cc1c(O)c(Cl)c(C)c(C=O)c1O`, the MIC (usually the lowest concentration that inhibits growth of the organism) in test [1] came out at 2.1 µg/mL (≈ 6.5 µM); in test [2] it was 33.3 µg/mL (≈ 103 µM); in [3], 1.04 µg/mL (≈ 3.22 µM). Further, the IC50 (commonly the concentration needed to halve the response being measured) in test [4] stood at 18 µM; in test [5], 7.7 µM; in [6], 5.6 µM.

Regarding `CN(C)[C@@H]1C(=O)C(C(N)=O)=C(O)[C@@]2(O)C(=O)C3=C(O)c4c(O)cccc4[C@@](C)(O)[C@H]3[C@H](O)[C@@H]12`, the MIC in test [1] was 3.33 µg/mL (≈ 7.23 µM); in test [7] it was 1.7 µg/mL (≈ 3.69 µM); in [8] it was 8.3 µg/mL (≈ 18 µM); in [9], 0.83 µg/mL (≈ 1.8 µM); in [3] it was 0.4 µg/mL (≈ 0.869 µM).

With `C/C(=C\c1csc(C)n1)[C@@H]1C[C@@H]2O[C@]2(C)CCC[C@H](C)[C@H](O)[C@@H](C)C(=O)C(C)(C)[C@@H](O)CC(=O)O1` [PATUPILONE], the figures for the IC50 in test [4] and in test [5] were 0.0014 µM and 6.9e-05 µM, respectively.

With NYSTATIN, the minimum inhibitory concentration (MIC) was found to be 16.7 µg/mL in test [2], 16.7 µg/mL in [10], 4.2 µg/mL in test [11] and 16.7 µg/mL in test [12].

As for `NC[C@H]1O[C@H](O[C@H]2[C@H](O)[C@@H](O[C@H]3O[C@H](CO)[C@@H](O)[C@H](N)[C@H]3O)[C@H](N)C[C@@H]2N)[C@H](O)[C@@H](O)[C@@H]1O` [KANAMYCIN], the MIC in test [13] stood at 1.7 µg/mL (≈ 3.51 µM).

With `CC(C)=CCc1c(C)cc(O)c(CC=C(C)C)c1O`, the MIC in test [1], in test [2] and in test [3] was 33.3 µg/mL (≈ 128 µM) throughout. The IC50 in test [4] was 53.8 µM; in test [5], 57.7 µM.

For the compound `CC(C)=CCc1c(C)c(C(=O)O)c(O)c(CC=C(C)C)c1O`, the MIC in [1], in [2] and in test [3] was 66.7 µg/mL (≈ 219 µM) each time. Moreover, the IC50 in [4] stood at 59.2 µM; in [5] it was 42.7 µM.

As to GENTAMICIN, the MIC in test [14] was determined as 0.4 µg/mL.

In the case of `CC(C)=CCC/C(C)=C/Cc1c(O)cc(C)c(C=O)c1O`, the MIC in [1] was 4.2 µg/mL (≈ 14.6 µM); in test [9], 33.3 µg/mL (≈ 116 µM); in test [2], 16.7 µg/mL (≈ 57.8 µM); in test [3], 8.33 µg/mL (≈ 28.9 µM). Besides, the IC50 in test [4] was 66 µM; in [5] it was 62.5 µM.

Turning to `CC(C)=CCC/C(C)=C/Cc1c(O)cc(C)c(C(=O)O)c1O`, the MIC in test [1] and in test [3] was 66.7 µg/mL (≈ 219 µM) in each case.
